{"data": "Published values from different studies", "MTNR1A": "Melatonin receptor type 1A (MTNR1A, Homo sapiens, UniProt P48039)"}
{"SMILES": "Cc1nn(C)cc1-c1nc2c(N3CCN(Cc4ccc(Cl)cc4)CC3)c(Cl)cnc2[nH]1", "target": "Receptor-type tyrosine-protein kinase FLT3 (FLT3, Homo sapiens, UniProt P36888)", "assay": "binding, competition with immobilised ligand", "conditions": "1 µM", "measurement": "remaining binding", "value": "0.4%"}
{"SMILES": "CCN(CC)CCCC[C@H](NC(=O)[C@H](CC(C)C)NC(=O)[C@H](C)NC(=O)[C@H](Cc1ccccc1)NC(=O)c1ccc(C(C)(C)C)cc1)C(=O)N[C@@H](CO)C(=O)OC", "target": "B2 bradykinin receptor (BDKRB2, Homo sapiens, UniProt P30411)", "assay": "ligand displacement, radioligand", "conditions": "10 µM", "measurement": "remaining binding", "value": "107%"}
{"SMILES": "COc1ccc2cccc(C(CO)CNC(=O)CF)c2c1 (centres unmarked)", "target": "MTNR1A", "assay": "cAMP, agonist, TR-FRET", "system": "CHO-K1", "conditions": "20 min", "measurement": "Emax", "value": "93%"}
{"SMILES": "Nc1ncc(-c2nc(N3CCOCC3)nc(N3CCOCC3)n2)c(C(F)F)n1", "target": "Serine/threonine-protein kinase DCLK3 (DCLK3, Homo sapiens, UniProt Q9C098)", "assay": "binding, competition with immobilised ligand", "conditions": "10 µM", "measurement": "remaining binding", "value": "73%"}
{"SMILES": "C#Cc1n[nH]c2c(-c3cn([C@@H](C)c4ccccn4)c(=O)[nH]c3=O)cc(F)cc12", "target": "Rho-associated protein kinase 2 (ROCK2, Homo sapiens, UniProt O75116)", "assay": "enzyme activity, inhibitor", "conditions": "0.1 µM", "measurement": "inhibition", "value": "1.2%"}
{"SMILES": "COc1ncccc1-c1cnn2ccc(N3CCN(C(=O)OC(C)C)CC3)nc12", "target": "Serine/threonine-protein kinase ULK3 (ULK3, Homo sapiens, UniProt Q6PHR2)", "assay": "binding, competition with immobilised ligand", "conditions": "1 µM", "measurement": "remaining binding", "value": "54%"}
{"SMILES": "COc1ccc2[nH]cc(CCNC(=O)CI)c2c1", "target": "MTNR1A", "assay": "GTPγS binding, agonist, radiometric", "conditions": "cell membranes", "measurement": "Emax", "value": "83%"}
{"SMILES": "CNC1(c2ccccc2Cl)CCCCC1=O (racemic)", "target": "Fatty-acid amide hydrolase 1 (FAAH, Homo sapiens, UniProt O00519)", "assay": "enzyme activity, inhibitor", "conditions": "30 µM", "measurement": "inhibition", "value": "2%"}
